Experimental data from ChEMBL document CHEMBL3526060, “Impact of hydrolysis-mediated clearance on the pharmacokinetics of novel anaplastic lymphoma kinase inhibitors” (Drug Metab Dispos, 2013).

How the values were obtained:
[1] = AUC (0 to infinity) in CD-1 mouse at 2 mg/kg, iv administered as single bolus dose by LC-MS/MS analysis; assay type: ADME, organism-based; parameters: time infinity, dose 2 mg/kg, route intravenous; details: plasma
Summary of the method: (§1)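 Single 2 mg/kg IV bolus via lateral tail vein to male CD-1 mice. Mice euthanized at 0.083–24 h, 3 per time point (27 animals); cardiac-puncture blood into heparin on ice, plasma spun at 4 °C and immediately extracted with acetonitrile/0.1% formic acid plus IS, LC-MS/MS. Noncompartmental CL = Dose/AUC0–inf, t1/2 = 0.693/k, Vss from AUMC/AUC, MRT = Vss/CL.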

[2] = Plasma clearance in CD-1 mouse at 2 mg/kg, iv administered as single bolus dose by LC-MS/MS analysis; assay type: ADME, organism-based; parameters: dose 2 mg/kg, route intravenous; summary of the method: as §1
[3] = Mean residence time in CD-1 mouse at 2 mg/kg, iv administered as single bolus dose by LC-MS/MS analysis; assay type: ADME, organism-based; parameters: dose 2 mg/kg, route intravenous; details: in vivo; summary of the method: as §1
[4] = Half life in CD-1 mouse at 2 mg/kg, iv administered as single bolus dose by LC-MS/MS analysis; assay type: ADME, organism-based; parameters: dose 2 mg/kg, route intravenous; details: in vivo; summary of the method: as §1
[5] = Volume of distribution at steady state in CD-1 mouse at 2 mg/kg, iv administered as single bolus dose by LC-MS/MS analysis; assay type: ADME, organism-based; parameters: dose 2 mg/kg, route intravenous; details: in vivo, read-out: Vdss; summary of the method: as §1
[6] = Intrinsic clearance in CD-1 mouse liver microsomes at 0.1 uM by LC-MS/MS analysis in presence of NADPH; assay type: ADME; details: read-out: CLH
Summary of the method: (§2)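 Liver microsomes (0.25 mg/mL protein, 0.1 M phosphate pH 7.4) from mouse, rat, dog or human; substrate 0.1 or 1 µM with 1 mM NADPH (mouse also without). Samples at 0, 10, 20, 30, 40 min into acetonitrile with tolbutamide, centrifuged, LC-MS/MS; CLint = (0.693/t1/2)/microsomal protein concentration.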

[7] = Intrinsic clearance in Sprague-Dawley rat liver microsomes at 0.1 uM by LC-MS/MS analysis in presence of NADPH; assay type: ADME; details: read-out: CLH; summary of the method: as §2
[8] = AUC (0 to infinity) in CD-1 mouse at 20 mg/kg, po administered through gavage by LC-MS/MS analysis; assay type: ADME, organism-based; parameters: time infinity, dose 20 mg/kg, route oral; details: plasma
Summary of the method: (§3)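 Male CD-1 mice, fasted overnight, food returned 2 h post-dose; single oral gavage at 20, 50 or 100 mg/kg. Terminal cardiac-puncture blood at 0.25, 0.5, 1, 2, 4, 6, 8, 24 h, 3 mice per time point; heparinized plasma extracted into acetonitrile/formic acid with IS, LC-MS/MS. Noncompartmental analysis: linear trapezoidal AUC extrapolated to infinity, CL/F, F relative to 2 mg/kg IV.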

[9] = Apparent oral clearance in CD-1 mouse at 20 mg/kg, po administered through gavage by LC-MS/MS analysis; assay type: ADME, organism-based; parameters: dose 20 mg/kg, route oral; details: in vivo; summary of the method: as §3
[10] = Oral bioavailability in CD-1 mouse at 20 mg/kg administered through gavage by LC-MS/MS analysis relative to 2 mg/kg, iv dose; assay type: ADME, organism-based; details: in vivo; summary of the method: as §3
[11] = Cmax in CD-1 mouse at 50 mg/kg, po administered through gavage by LC-MS/MS analysis; assay type: ADME, organism-based; parameters: dose 50 mg/kg, route oral; details: in vivo; summary of the method: as §3
[12] = Tmax in CD-1 mouse at 50 mg/kg, po administered through gavage by LC-MS/MS analysis; assay type: ADME, organism-based; parameters: dose 50 mg/kg, route oral; details: in vivo; summary of the method: as §3
[13] = Half life in CD-1 mouse at 50 mg/kg, po administered through gavage by LC-MS/MS analysis; assay type: ADME, organism-based; parameters: dose 50 mg/kg, route oral; details: in vivo; summary of the method: as §3
[14] = AUC (0 to infinity) in CD-1 mouse at 50 mg/kg, po administered through gavage by LC-MS/MS analysis; assay type: ADME, organism-based; parameters: time infinity, dose 50 mg/kg, route oral; details: plasma; summary of the method: as §3
[15] = Apparent oral clearance in CD-1 mouse at 50 mg/kg, po administered through gavage by LC-MS/MS analysis; assay type: ADME, organism-based; parameters: dose 50 mg/kg, route oral; details: in vivo; summary of the method: as §3
[16] = system: Mus musculus; assay: Oral bioavailability in CD-1 mouse at 50 mg/kg administered through gavage by LC-MS/MS analysis relative to 2 mg/kg, iv dose; assay type: ADME, organism-based; details: in vivo; summary of the method: as §3
[17] = Cmax in CD-1 mouse at 100 mg/kg, po administered through gavage by LC-MS/MS analysis; assay type: ADME, organism-based; parameters: dose 100 mg/kg, route oral; details: in vivo; summary of the method: as §3
[18] = Tmax in CD-1 mouse at 100 mg/kg, po administered through gavage by LC-MS/MS analysis; assay type: ADME, organism-based; parameters: dose 100 mg/kg, route oral; details: in vivo; summary of the method: as §3
[19] = Half life in CD-1 mouse at 100 mg/kg, po administered through gavage by LC-MS/MS analysis; assay type: ADME, organism-based; parameters: dose 100 mg/kg, route oral; details: in vivo; summary of the method: as §3
[20] = AUC (0 to infinity) in CD-1 mouse at 100 mg/kg, po administered through gavage by LC-MS/MS analysis; assay type: ADME, organism-based; parameters: time infinity, dose 100 mg/kg, route oral; details: plasma; summary of the method: as §3
[21] = Apparent oral clearance in CD-1 mouse at 100 mg/kg, po administered through gavage by LC-MS/MS analysis; assay type: ADME, organism-based; parameters: dose 100 mg/kg, route oral; details: in vivo; summary of the method: as §3
[22] = Oral bioavailability in CD-1 mouse at 100 mg/kg administered through gavage by LC-MS/MS analysis relative to 2 mg/kg, iv dose; assay type: ADME, organism-based; details: in vivo; summary of the method: as §3
[23] = Intrinsic clearance in human liver microsomes at 0.1 uM by LC-MS/MS analysis in presence of NADPH; assay type: ADME; details: read-out: CLH; summary of the method: as §2
[24] = Intrinsic clearance in CD-1 mouse liver microsomes at 0.1 uM by LC-MS/MS analysis in absence of NADPH; assay type: ADME; details: read-out: CLH; summary of the method: as §2
[25] = Intrinsic clearance in CD-1 mouse liver microsomes at 1 uM by LC-MS/MS analysis in presence of NADPH; assay type: ADME; details: read-out: CLH; summary of the method: as §2
[26] = Intrinsic clearance in Sprague-Dawley rat liver microsomes at 1 uM by LC-MS/MS analysis in presence of NADPH; assay type: ADME; details: read-out: CLH; summary of the method: as §2
[27] = Intrinsic clearance in Beagle dog liver microsomes at 1 uM by LC-MS/MS analysis in presence of NADPH; assay type: ADME, Canis lupus familiaris; details: read-out: CLH; summary of the method: as §2
[28] = Intrinsic clearance in human liver microsomes at 1 uM by LC-MS/MS analysis in presence of NADPH; assay type: ADME; details: read-out: CLH; summary of the method: as §2
[29] = Intrinsic clearance in CD-1 mouse liver microsomes at 1 uM by LC-MS/MS analysis in absence of NADPH; assay type: ADME; details: read-out: CLH; summary of the method: as §2
[30] = In vitro half life in CD-1 mouse plasma at 0.83 uM by LC-MS/MS analysis; assay type: ADME, cell-free
Summary of the method: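 Screening stability: compound at 0.83 µM in mouse plasma at 37 °C, up to 3 h; timed aliquots quenched into acetonitrile with tolbutamide IS, centrifuged, LC-MS/MS; half-life from depletion, CLint = (0.693/t1/2)/plasma concentration.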

[31] = Cmax in CD-1 mouse at 20 mg/kg, po administered through gavage by LC-MS/MS analysis; assay type: ADME, organism-based; parameters: dose 20 mg/kg, route oral; details: in vivo; summary of the method: as §3
[32] = Tmax in CD-1 mouse at 20 mg/kg, po administered through gavage by LC-MS/MS analysis; assay type: ADME, organism-based; parameters: dose 20 mg/kg, route oral; details: in vivo; summary of the method: as §3
[33] = Half life in CD-1 mouse at 20 mg/kg, po administered through gavage by LC-MS/MS analysis; assay type: ADME, organism-based; parameters: dose 20 mg/kg, route oral; details: in vivo; summary of the method: as §3
[34] = system: Plasma; assay: Drug metabolism in CD-1 mouse plasma assessed as hydrolysis metabolite formation rate by LC-MS/MS analysis; assay type: ADME, cell-free
Summary of the method: (§4)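 Mouse plasma depletion kinetics at 37 °C, substrate range 0.0023–5 µM, up to 3 h; samples quenched into acetonitrile/tolbutamide, LC-MS/MS. CLint per concentration from t1/2; apparent Vmax and Km fitted by nonlinear regression to Michaelis-Menten, formation rate simulated from fit; mean of two replicates.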

[35] = Drug metabolism in CD-1 mouse liver microsomes assessed as hydrolysis metabolite formation rate by LC-MS/MS analysis; assay type: ADME
Summary of the method: (§5)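 Mouse liver microsomes 0.25 mg/mL in 0.1 M phosphate pH 7.4, with or without 1 mM NADPH, substrate 0.0023–5 µM; sampling to 40 min into acetonitrile/IS, LC-MS/MS depletion. Hydrolysis Vmax/Km solved from no-NADPH incubations, then NADPH-dependent constants; metabolite formation rate simulated from fitted constants; duplicates.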

[36] = Drug metabolism in CD-1 mouse NADPH-fortified liver microsomes assessed as hydrolysis metabolite formation rate by LC-MS/MS analysis; assay type: ADME; summary of the method: as §5
[37] = system: Plasma; assay: Drug metabolism in CD-1 mouse plasma assessed as maximum intrinsic clearance for hydrolysis metabolite formation by LC-MS/MS analysis; assay type: ADME, cell-free; summary of the method: as §4
[38] = Fraction unbound in CD-1 mouse liver microsomes after 7 hrs by equilibrium dialysis method; assay type: ADME
Summary of the method: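 Equilibrium dialysis of 0.25 mg/mL mouse liver microsomes in phosphate buffer against PBS, 7 h at 37 °C, 5% CO2, test compound 0.1, 0.5 or 2 µM, triplicate; LC-MS/MS; fraction unbound = buffer/microsome concentration.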

[39] = Fraction unbound in CD-1 mouse plasma after 7 hrs by equilibrium dialysis method; assay type: ADME, cell-free
Summary of the method: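 Mouse plasma pre-treated 20 min with 100 µM DFP to block hydrolysis, spiked at 0.1, 0.5 or 2 µM, equilibrium dialysis against PBS for 7 h at 37 °C, 5% CO2, triplicate; matrix-matched samples extracted with acetonitrile/IS, LC-MS/MS; fu = buffer/plasma concentration.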

[40] = system: Plasma; assay: Metabolic stability in CD-1 mouse plasma assessed as hydrolysis product M1 [(1s,4s)-4-(2-amino-6-((4-(2-hydroxypropan-2-yl)piperidin-1-yl)methyl)-1H-benzo[d]imidazol-1-yl)-N-isopropylcyclohexanecarboxamide] formation at 5 uM after 20 mins by LC-MS/MS analysis; assay type: ADME, cell-free

AUC(0-inf) [1]: 0.627 µM·h
clearance [2]: 92 mL/min/kg
MRT [3]: 0.474 h
half-life [4]: 1.05 h
Vd [5]: 2.62 L/kg
microsomal CLint at 0.1 µM [6]: 891 µL/min/mg
microsomal CLint at 0.1 µM [7]: 14 µL/min/mg
AUC(0-inf) [8]: 1.31 µM·h
CL/F [9]: 437 mL/min/kg
bioavailability [10]: 21.1%
Cmax [11]: 10.7 µM
Tmax [12]: 1 h
half-life [13]: 2.3 h
AUC(0-inf) [14]: 23.7 µM·h
CL/F [15]: 60.8 mL/min/kg
F [16]: 151%
Cmax [17]: 15.2 µM
Tmax [18]: 1 h
half-life [19]: 2.17 h
AUC(0-inf) [20]: 37.4 µM·h
CL/F [21]: 77.2 mL/min/kg
bioavailability [22]: 120%
microsomal CLint at 0.1 µM [23]: 93 µL/min/mg
microsomal CLint at 0.1 µM [24]: 805 µL/min/mg
microsomal CLint at 1 µM [25]: 110 µL/min/mg
microsomal CLint at 1 µM [26]: 13 µL/min/mg
microsomal CLint at 1 µM [27]: 33 µL/min/mg
microsomal CLint at 1 µM [28]: 67 µL/min/mg
microsomal CLint at 1 µM [29]: 50 µL/min/mg
half-life at 0.83 µM [30]: 0.2 h
Cmax [31]: 0.782 µM
Tmax [32]: 0.25 h
half-life [33]: 1.23 h
Vmax(app) [34]: 19.7 pmol/min/mL
Km ([34]; read-out: Km(app)): 0.276 µM
Vmax(app) [35]: 82 pmol/min/mg
Km ([35]; read-out: Km(app)): 0.0437 µM
Vmax(app) [36]: 45.4 pmol/min/mg
Km ([36]; read-out: Km(app)): 0.263 µM
CL [37]: 71.4 uL/min.ml
fraction unbound at 7 h [38]: 0.76
fraction unbound at 7 h [39]: 0.02
Drug metabolism [40]: metabolite_detected
Compound: CC(C)NC(=O)[C@H]1CC[C@@H](n2/c(=N/C(=O)c3ccc(F)cc3)[nH]c3ccc(CN4CCC(C(C)(C)O)CC4)cc32)CC1
